{"data": "Experimental data from different studies", "note": "Compare with care: the assays were run in different laboratories."}
{"Structure (SMILES)": "O=C(Cc1c[nH]c2ccccc12)Nc1cccc(Br)c1", "test": "ABTS scavenging", "endpoint": "IC50", "result": "1140 nM"}
{"Structure (SMILES)": "COc1ccc(-c2ccc(-c3ccc(C(=N)N)nc3)s2)cc1", "tested on": "OVCAR-4", "test": "cell growth or viability, SRB", "endpoint": "GI50", "result": "1790 nM"}
{"Structure (SMILES)": "O=C(CN1C(=O)/C(=C/c2cccc([N+](=O)[O-])c2)SC1=S)Nc1ccccc1", "tested on": "PC-3", "test": "cell growth or viability, MTT", "setting": "10 µM", "endpoint": "inhibition", "result": "17.6%"}
{"Structure (SMILES)": "O=C(Cc1c[nH]c2ccccc12)Nc1ccc(F)c(F)c1", "test": "ABTS scavenging", "endpoint": "IC50", "result": "1080 nM"}
{"Structure (SMILES)": "O=C(CN1C(=O)/C(=C/c2ccccc2O)SC1=S)Nc1ccccc1", "tested on": "A549", "test": "cell growth or viability, MTT", "setting": "10 µM", "endpoint": "inhibition", "result": "34.5%"}
{"Structure (SMILES)": "Cc1ccc(Cl)cc1NC(=O)Cc1c[nH]c2ccccc12", "test": "ABTS scavenging", "endpoint": "IC50", "result": "1280 nM"}
{"Structure (SMILES)": "COc1cccc(NC(=O)CN2C(=O)/C(=C/c3ccco3)SC2=S)c1", "tested on": "A549", "test": "cell growth or viability, MTT", "setting": "10 µM", "endpoint": "inhibition", "result": "13.7%"}
{"Structure (SMILES)": "COc1ccccc1-c1n[nH]c2nc(N[C@H]3CC[C@H](NS(=O)(=O)CCCOCCOCCNC(=O)OC(C)(C)C)CC3)ncc12", "tested on": "Leishmania donovani", "test": "parasite growth", "system": "THP-1", "setting": "intracellular, amastigote", "endpoint": "EC50", "result": "5240 nM"}
{"Structure (SMILES)": "COc1ccc(OC)c(NC(=O)Cc2c[nH]c3ccccc23)c1", "test": "ABTS scavenging", "endpoint": "IC50", "result": "1430 nM"}
{"Structure (SMILES)": "COc1cc(Nc2nccc(-c3cnn4nc(OC)ccc34)n2)cc(C(F)(F)F)c1", "tested on": "Ishikawa", "test": "cell growth or viability, ATP luminescence", "endpoint": "IC50", "result": "450 nM"}
{"Structure (SMILES)": "O=C(Nc1ccccc1-c1ccc(F)c(F)c1)c1nccnc1C(F)(F)F", "tested on": "Colletotrichum gloeosporioides", "test": "microbial growth", "endpoint": "EC50", "result": "> 100 µg/mL"}
{"Structure (SMILES)": "O=C(CN1C(=O)/C(=C/c2ccccc2Cl)SC1=S)Nc1ccccc1", "tested on": "PC-3", "test": "cell growth or viability, MTT", "setting": "10 µM", "endpoint": "inhibition", "result": "22.6%"}
